Measurements reported in publication PMC3188381 (Anti-cancer drugs, 2011).
Read-outs that look alike come from different tables or passages of the source.

Experiments:
[1] = Bioavailability and plasma pharmacokinetics; format: in vivo, Sprague-Dawley rats; conditions: rat
Summary of the method: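 Male Sprague-Dawley rats dosed at 10 mg/kg iv and 400 mg/kg po. Blood drawn into EDTA (n=3), kept on ice and processed within 30 min. Plasma spun at 2–8 °C for 15 min and stored at -80 °C. Acetonitrile with 100 ng/ml hexylnicotinate internal standard added, then vortexed and centrifuged at 18000g. Supernatant run by LC-MS/MS. Non-compartmental PK analysis.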

[2] = system: SKOV3 ovarian cancer cells; experiment: Proliferation assay; format: cell-based, human; conditions: read-out: IC50 (μM) SKOV3
[3] = system: SKOV3 cells; experiment: Western blot of cell lysates, SKOV3; format: cell-based, human; conditions: for Cleaved PARP protein expression / Cleaved caspase-3 protein expression: SKOV3, 24 hours, 50 μM LiCl, 5 μM 9ING41, 25 μM SB216763
Summary of the method: (§1)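 Lysates taken after 24 h treatment with test compound or 0.1% DMSO, in Tris-HCl pH 7.6/NaCl/NP-40/deoxycholate/SDS buffer with protease and phosphatase inhibitors, protein equalised by BCA. Run on reducing 10% Bis-Tris gels and transferred to PVDF. Blocked in 5% milk TBS-T; cleaved caspase-3 in 5% BSA PBS-0.5% tween; cyclin D1 in 5% BSA TBS-T. Probed with rabbit primaries (total GSK3β, actin as controls) and HRP anti-rabbit, detected by chemiluminescence. Densitometry from triplicate blots.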

[4] = Range-finding toxicity study; conditions: rats, oral, 8 days observation
[5] = system: OVCA432 cells; experiment: Western blot of cell lysates, OVCA432; format: cell-based, human; conditions: for Cleaved PARP protein expression / Cleaved caspase-3 protein expression: OVCA432, 24 hours, 50 μM LiCl, 5 μM 9ING41, 25 μM SB216763
Summary of the method: as §1

[6] = system: OVCA432 ovarian cancer cells; experiment: Proliferation assay; format: cell-based, human; conditions: read-out: IC50 (μM) OVCA432
[7] = system: OVCA432 cells; experiment: DAPI staining for apoptotic cells, OVCA432; format: cell-based, human; conditions: OVCA432, 24 hrs; 50 μM LiCl, 5 μM 9ING41, 25 μM SB216763; vs DMSO
Summary of the method: (§2)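 OVCA432 grown in supplemented MEM and SKOV3 in McCoy's 5A, both with 10% FBS, at 37 °C, 5% CO2. Cells plated at 5 × 10^4 per chamber-slide well and left to attach overnight. Exposed one day to test compound or 0.1% DMSO, then fixed in 4% paraformaldehyde and mounted in DAPI medium. Nuclei with condensed DNA or […] fragmentation counted in 3 fields (20× objective), triplicate experiments.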

[8] = system: OVCA432 cells; experiment: TUNEL staining, OVCA432; format: cell-based, human; conditions: OVCA432, 24 hours, 5 μM 9ING41; vs DMSO
Summary of the method: (§3)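 Cells plated at 5 × 10^4 per chamber-slide well, attached overnight at 37 °C, then treated 24 h with test compound or 0.1% DMSO. Fixed in 4% paraformaldehyde. Stained with a colorimetric TUNEL kit per manufacturer. Brown TUNEL-positive cells counted in 3 fields imaged with a 20× objective, from triplicate experiments.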

[9] = system: SKOV3 cells; experiment: DAPI staining for apoptotic cells, SKOV3; format: cell-based, human; conditions: SKOV3, 24 hrs; 5 μM 9ING41; vs DMSO
Summary of the method: as §2

[10] = system: SKOV3 cells; experiment: TUNEL staining, SKOV3; format: cell-based, human; conditions: SKOV3, 24 hours, 5 μM 9ING41; vs DMSO
Summary of the method: as §3

[11] = system: SKOV3 ovarian cancer cells; conditions: cited from earlier work
[12] = system: SKOV3 xenograft; conditions: drugs and cells mixed before subcutaneous injection; cited from earlier work
[13] = SKOV3 cells, 4 days (96 hours), concentration required to kill 50% of the cells
[14] = OVCA432 cells, 4 days (96 hours), concentration required to kill 50% of the cells

Cn1cc(C2=C(c3coc4ccc(F)cc34)C(=O)NC2=O)c2cc3c(cc21)OCO3 [9-ING-41]
AUC (area under the concentration-time curve) ([1]; iv 10 mg/kg): 2740 ng·h/mL
CL (systematic clearance) ([1]; iv 10 mg/kg): 61.5 mL/min/kg
Co (plasma concentration at T = 0) ([1]; iv 10 mg/kg): 1390 ng/mL
T1/2 (apparent elimination half-life) ([1]; iv 10 mg/kg): 4.85 h
V (volume of distribution) ([1]; iv 10 mg/kg): 26.2 L/kg
Elimination half-life ([1]; iv 10 mg/kg and po 400 mg/kg): 4.0 to 4.85 h
Volumes of distribution ([1]; iv 10 mg/kg and po 400 mg/kg): ≥ 26 L/kg
Plasma level C ([1]; iv 10 mg/kg, 0.083 h): 1390 ng/mL
Plasma level C ([1]; iv 10 mg/kg, 0.167 h): 1410 ng/mL
Plasma level C ([1]; iv 10 mg/kg, 0.5 h): 1190 ng/mL
Plasma level C ([1]; iv 10 mg/kg, 1 h): 690 ng/mL
Plasma level C ([1]; iv 10 mg/kg, 2 h): 367 ng/mL
Plasma level C ([1]; iv 10 mg/kg, 4 h): 139 ng/mL
Plasma level C ([1]; iv 10 mg/kg, 6 h): 77 ng/mL
Plasma level C ([1]; iv 10 mg/kg, 8 h): 41 ng/mL
Plasma level C ([1]; iv 10 mg/kg, 24 h): 6.7 ng/mL
AUC (area under the concentration-time curve) ([1]; po 400 mg/kg): 4950 ng·h/mL
CL (systematic clearance) ([1]; po 400 mg/kg): 2210 mL/min/kg
T1/2 (apparent elimination half-life) ([1]; po 400 mg/kg): 4.0 h
V (volume of distribution) ([1]; po 400 mg/kg): 810 L/kg
F (bioavailability) ([1]; po 400 mg/kg vs iv 10 mg/kg): 4.5%
Plasma level C ([1]; po 400 mg/kg, 0.083 h): 4.7 ng/mL
Plasma level C ([1]; po 400 mg/kg, 0.167 h): 18.2 ng/mL
Plasma level C ([1]; po 400 mg/kg, 0.5 h): 156 ng/mL
Plasma level C ([1]; po 400 mg/kg, 1 h): 540 ng/mL
Plasma level C ([1]; po 400 mg/kg, 2 h): 820 ng/mL
Plasma level C ([1]; po 400 mg/kg, 4 h): 934 ng/mL
Plasma level C ([1]; po 400 mg/kg, 6 h): 340 ng/mL
Plasma level C ([1]; po 400 mg/kg, 8 h): 123 ng/mL
Plasma level C ([1]; po 400 mg/kg, 24 h): 8.3 ng/mL
IC50 [2, 13]: 10.5 µM
Cyclin D1 expression ([3]; SKOV3, 5 μM 9ING41, 24 hours): increased
Phosphorylation of GSK3β ser9 (normalized to total GSK3β) ([3]; SKOV3, 5 μM 9ING41, 24 hours): increased phosphorylation
Phosphorylation of glycogen synthase ([3]; SKOV3, 5 μM 9ING41, 24 hours): significantly inhibited
Cleaved PARP protein expression [3]: cleaved product of PARP was detected
Cleaved caspase-3 protein expression [3]: increase in cleaved caspase-3
Maximum tolerated dose (MTD) [4]: greater than 500 mg/kg
Phosphorylation of GSK3β ser9 (normalized to total GSK3β) ([5]; OVCA432, 5 μM 9ING41, 24 hours): increased phosphorylation
Phosphorylation of glycogen synthase ([5]; OVCA432, 5 μM 9ING41, 24 hours): significantly inhibited
Cleaved PARP protein expression [5]: cleaved product of PARP was detected
Cleaved caspase-3 protein expression [5]: increase in cleaved caspase-3
IC50 [6, 14]: 11.2 µM
Induction of apoptosis (DAPI) [7]: induced apoptosis
Apoptosis (TUNEL-positive cells) [8]: significantly increased apoptosis
Induction of apoptosis (DAPI) [9]: induced apoptosis
Apoptosis (TUNEL-positive cells) [10]: significantly increased apoptosis

COc1cccc2c(C3=C(c4cn(C)c5cc(Cl)c(F)cc45)C(=O)NC3=O)coc12 [9-ING-87]
IC50 [2, 13]: 42.7 µM
IC50 [6, 14]: 10.7 µM

[Cl-].[Li+] [LiCl, Lithium chloride, reference compound]
Growth inhibition of SKOV3 [11]: growth inhibited
Cleaved PARP protein expression [3]: absence
Cleaved caspase-3 protein expression [3]: absence
SKOV3 tumor growth [12]: significantly slow SKOV3 tumor growth
Cleaved PARP protein expression [5]: absence
Cleaved caspase-3 protein expression [5]: absence
Induction of apoptosis (DAPI) [7]: induced apoptosis

Cn1cc(C2=C(c3ccc(Cl)cc3Cl)C(=O)NC2=O)c2ccccc21 [SB216763, reference compound]
Growth inhibition of SKOV3 [11]: growth inhibited
IC50 ([2]; Homo sapiens, SK-OV-3, 96 h): > 50 µM
Cleaved PARP protein expression [3]: absence
Cleaved caspase-3 protein expression [3]: absence
Cleaved PARP protein expression [5]: absence
Cleaved caspase-3 protein expression [5]: absence
IC50 ([6]; Homo sapiens, OVCA432, 96 h): > 50 µM
Induction of apoptosis (DAPI) [7]: induced apoptosis
